Assay outcomes (PubChem BioAssay)
Shown are actives, neighbours in structure and some others; about 4.8% of the full set was active somewhere.
Calb FLC: affects C. albicans growth with fluconazole. C. albicans CaCi-2 (fluconazole-resistant clinical isolate) + fluconazole, Alamar Blue growth, 48 h. growth inhibition, % (no concentration beside the values). 300,000 tested, 0.57% active;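 active means growth inhibition above about 58% in most replicates, limit read from the data, passing the limit was not always enough; inconclusive means exactly half the replicates above a set limit; inactive means most replicates below a set limit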;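 further: all wells also contain fluconazole at 8 µg/ml as a sub-toxic cotreatment; 0% = median of DMSO wells and 100% = median of geldanamycin control wells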
ATG4B inh: blocks human ATG4B protease cleavage of LC3 substrate; Q9Y4P1; ATG4B cleavage of LC3-PLA2, NBD-HPC fluorescence, 1 h; inhibition, % at 8.33 µM; 340,000 tested, 0.51% active; in the data active means inhibition above about 40%
Target sequence (Q9Y4P1 whole entry, looked up): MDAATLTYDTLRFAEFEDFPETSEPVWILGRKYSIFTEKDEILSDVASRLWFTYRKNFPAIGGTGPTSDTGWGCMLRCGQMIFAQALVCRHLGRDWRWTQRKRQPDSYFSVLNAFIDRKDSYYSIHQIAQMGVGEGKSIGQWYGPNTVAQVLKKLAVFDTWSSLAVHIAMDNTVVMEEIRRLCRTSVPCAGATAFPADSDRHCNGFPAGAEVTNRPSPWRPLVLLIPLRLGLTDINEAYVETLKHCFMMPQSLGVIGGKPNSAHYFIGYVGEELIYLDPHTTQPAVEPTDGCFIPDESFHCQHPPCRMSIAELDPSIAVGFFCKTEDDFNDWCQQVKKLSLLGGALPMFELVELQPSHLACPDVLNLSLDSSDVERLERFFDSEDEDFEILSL
ALR H2O2 inh: inhibitors of human sulfhydryl oxidase ALR. purified ALR, DTT oxidation, H2O2 HRP-luminol luminescence. 290,000 tested, 3.8% active. P55789. inhibition, % (concentration not given with the values);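 active means mean replicate inhibition above about 79%, with every replicate also reaching it, limit read from the data; inconclusive means only one of the two criteria met; inactive means mean below limit and not every replicate reaching it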
Target sequence (P55789 whole entry, looked up): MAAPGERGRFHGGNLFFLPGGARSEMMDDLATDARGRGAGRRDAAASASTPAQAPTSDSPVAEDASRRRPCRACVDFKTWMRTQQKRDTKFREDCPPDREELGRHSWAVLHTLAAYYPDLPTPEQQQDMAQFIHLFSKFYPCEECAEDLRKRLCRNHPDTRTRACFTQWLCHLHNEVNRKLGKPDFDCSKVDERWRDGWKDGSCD
NLRP3 yeast inh: blocks the NALP3 inflammasome reconstituted in yeast. Yeast reconstituted NLRP3/ASC/caspase-1, beta-gal luminescence, 24 h. inhibition, % at 10 µM. 330,000 tested, 0.39% active;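 active means inhibition of 50% or more; inactive means inhibition below 50%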;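 further: plate controls were induced DMSO wells for no effect and uninduced yeast grown without galactose for full effect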
UCH37 inh: blocks the human deubiquitinase UCH37 | AID 588478 | purified proteasome/UCH37, Ub-AMC cleavage fluorescence | inhibition, % (concentration not given with the values) | 330,000 tested, 0.33% active | Q9Y5K5;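 active means mean inhibition over replicate wells above about 20%, limit read from the data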;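 further: 0% = compound-free wells with enzyme and 100% = wells lacking proteasome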
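Material: Human UCH37 enzyme supplied as purified proteasome complex | Schedule: 30 min preincubation with enzyme, 25 min cleavage at room temperature | Detection: AMC fluorescence 355/460 nm | Measure: % inhibition of Ub-AMC cleavage fluorescence | Controls: Wells without proteasome as full block, compound-free enzyme plus substrate as uninhibited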
NALP1 yeast inh: NALP1 inhibition. S. cerevisiae NALP1/ASC/caspase-1 growth, X-gal OD620, 72 h. inhibition, % at 10 µM. 280,000 tested, 0.61% active; in the data active means inhibition mostly above about 24%, no sharp cut-off; inactive means mostly below about 32%
* marks the source's active call; other numbers are inactive results; ? = inconclusive; nt = not tested or not shown.

SMILES	Calb FLC	ATG4B inh	ALR H2O2 inh	NLRP3 yeast inh	UCH37 inh	NALP1 yeast inh
Nc1ccc(C(=O)c2cccs2)cc1[N+](=O)[O-]	125.7*	10.4	5.0	42.1	6.6	7.7
c1csc(-c2ccc3ccccc3n2)c1	-5.3	-2.2	-22.9	9.8	nt	17.8
O=C(NCCN1CCN(c2cccc(Cl)c2)CC1)C1CCCN(S(=O)(=O)c2cnc[nH]2)C1 (configuration not stated)	nt	-7.6	95.8*	-2.0	2.4	11.6
NC(=O)SCC(=O)Nc1ccc(Cl)c(Cl)c1	nt	-11.2	98.5*	22.9	11.1	3.0
COc1ccc(C2N(Cc3ccccc3)CC(=O)N2N=C(C)c2ccccc2)cc1 (configuration not stated)	nt	nt	nt	nt	1.5	nt
O=C(CSc1nnc(-c2ccc(Br)cc2)o1)Nc1cccc2ccccc12	85.4*	9.7	-0.8	9.5	3.4	13.7
CN(C)c1ccc(C=NNC(=O)COc2ccccc2)cc1	nt	nt	nt	nt	-113.1	nt
O=C(O)CNC(=O)CC1S/C(=N/N=C2CSC(=O)N2)NC1=O (configuration not stated)	nt	nt	nt	nt	4.3	nt
CC(=NNC(=O)Cn1nc(C)c([N+](=O)[O-])c1C)c1ccc(Cl)s1	nt	nt	nt	nt	3.5	nt
NC(=O)CCn1c(C(=O)c2ccc(Cl)cc2)c2ccccc2[n+]1[O-]	-9.5	-13.1	-3.9	20.9	28.3*	-6.5
CC1(C)CC(N2CCCC2)=CC(=[N+]2CCCCCC2)C1	88.2*	-6.6	-7.6	1.0	8.7	8.0
Cc1ccc(SCc2cc(=O)[nH]c(N3CCN(C)CC3)n2)cc1	8.7	-7.6	-13.5	12.2	27.5*	16.6
CN(C)c1ccc(-n2cc3c(=O)n(C)c(=O)n(C)c3c2)cc1	-0.8	-17.6	98.5*	31.7	-36.0	-8.9
CC(=NNc1ccc(C(F)(F)F)cn1)c1ccc(S(=O)(=O)NCc2ccco2)cc1	nt	nt	nt	nt	2.1	nt
CCOc1cccc(-c2c(C(=O)NN=Cc3ccsc3)nnn2-c2nonc2N)c1	nt	nt	nt	nt	3.0	nt
CCOC(=O)c1nn(-c2ccc3c(c2)OCCO3)cc1O	-3.3	0.9	6.5	1.1	-34.1	-1.8
COc1ccc(NC(=O)CN(C)C(=O)CSc2ccc3c(c2)OCCO3)cc1	8.7	-8.3	98.3*	18.4	3.6	-5.6
O=C1OCC(CO)(CO)N=C1NNc1ccc(Cl)c(Cl)c1	?	4.1	100.4*	38.2	9.4	21.3
CCCCc1noc2c1C(=NO)CC(c1ccccc1)C2 (configuration not stated)	nt	nt	nt	nt	2.9	nt
Cc1cccc(NC2=CC(=O)OC(C)C2)c1 (configuration not stated)	-5.7	-8.1	-3.9	1.6	-1.3	-0.3
COCc1cc(=O)[nH]c(N=C(N)Nc2cccc(C)c2)n1	nt	nt	nt	nt	4.3	nt
CCn1c(-c2ccc(Cl)cc2)n[nH]c1=S	1.7	5.5	97.7*	10.0	1.3	-8.5
Cc1ccc(N2C(=O)CSC2c2ccc3c(c2)OCO3)cc1 (configuration not stated)	23.4	-5.5	99.4*	-40.1	4.6	-2.6
CC(=NNC(=O)C1CC1)c1ccc(C(C)(C)C)cc1	nt	nt	nt	nt	0.7	nt
COc1ccc(-c2noc(CSc3nc(N)c(-c4ccccc4)c(=O)[nH]3)n2)cc1	?	10.9	46.4	6.9	4.4	42.7
SMILES	Calb FLC	ATG4B inh	ALR H2O2 inh	NLRP3 yeast inh	UCH37 inh	NALP1 yeast inh
CCOc1ccc(C(=O)CCC(=O)NNC(=O)CCN2CCN(c3ccccc3)CC2)cc1	nt	-0.4	95.1*	14.3	3.4	nt
O=C(CCNC(=O)c1ccco1)NNC(=O)c1ccc(Br)cc1	nt	-8.9	nt	nt	1.7	nt
CC(CN1CCOCC1)OC(=O)C1COc2ccccc2O1 (configuration not stated)	-6.5	-1.6	nt	7.2	3.6	28.3*
CC(=O)c1cccc(NC(=S)NC(=O)c2ccccc2Cl)c1	-0.1	-5.0	-0.6	12.1	3.2	34.6
CCc1nnc(NS(=O)(=O)c2ccc(NC(=O)c3cc(Cl)ccc3Cl)cc2)s1	17.1	-9.8	1.4	4.2	1.4	38.8*
Cc1cc(NC(=O)c2ccccc2)ccc1NC(=O)c1ccccc1Cl	2.5	7.8	-5.4	12.7	-4.1	13.6
Cc1ccc(C(=O)NN=C/C=C/c2ccc(Br)cc2)cn1	nt	nt	nt	nt	3.6	nt
COc1ccc(C=NN2CCN(c3ccc(Cl)cc3)CC2)cc1O	nt	nt	nt	nt	4.9	nt
Cc1cc(C)nc(N=C(NC(=O)Nc2ccc(Cl)c(Cl)c2)Nc2cccc(Cl)c2)n1	nt	nt	nt	nt	0.6	nt
COC(=O)c1c(SCc2cccc3ccccc23)nc(=O)[nH]c1C	3.3	-9.8	99.0*	11.9	1.3	nt
COC(=O)c1ccc(CSC(=N)N)o1	-27.5	7.2	nt	16.8	8.5	1.0
CCn1c(=O)c(C(=O)NNC(=O)c2ccccc2Br)c(O)c2ccccc21	1.7	6.0	nt	21.7	-0.7	-7.4
CC(=O)C1=C(O)C(=O)N(c2ccc(Br)cn2)C1c1ccc(Br)cc1 (configuration not stated)	2.4	-5.9	97.1*	6.2	-8.4	-26.2
COc1ccc(N(CC(=O)NN=Cc2cc3ccc(OC)cc3nc2Cl)S(=O)(=O)c2ccccc2)cc1	nt	nt	nt	nt	-383.7	nt
Cc1nc(NS(=O)(=O)c2ccccc2)sc1NC(=O)OC(C)C	2.1	4.5	35.7	9.9	6.4	-8.4
COc1ccc(-c2noc(CN(C)S(=O)(=O)c3ccccc3)n2)cc1OC	9.5	-10.5	96.6*	14.3	-0.1	nt
COc1cc(C2OC(=O)c3ccccc3S2)cc(OC)c1OC (configuration not stated)	-16.2	1.2	8.4	20.1	2.6	12.6
COc1ccc(C(CCN2CCN(c3ccccc3)CC2)c2c(O)cc(OC)cc2OC)cc1 (configuration not stated)	-29.0	4.5	-10.7	14.0	1.3	8.3
Cc1ccc2[nH]c(-c3cccc(F)c3)cc(=O)c2c1	-4.9	-5.4	-1.9	5.2	-2.9	22.8
CC1(C)CNc2cc(N)ccc2S1	-13.5	-14.9	83.6*	21.2	1.3	5.3
COc1cccc(C2=N/C(=C\N(C)C)C(=O)O2)c1	-0.6	-7.0	nt	29.1	25.0*	19.4
O=C(CCC(=O)N1CCOc2ccccc21)N1CCN(c2ccccc2)CC1	-7.8	-1.3	98.2*	20.8	3.3	8.8
COc1cccc(C=NNC(=O)c2cnccn2)c1O	nt	nt	nt	nt	7.0	nt
CC(C)(C)c1ccc(C(=O)OC/C(O)=C(\C#N)c2nc3ccccc3s2)cc1	-1.2	25.6	-6.9	0.8	0.5	12.5
O=C(Cc1ccccc1)Nc1nonc1NC(=O)c1ccccc1	80.6*	-10.6	-4.2	13.5	4.6	9.2
COc1cc(CCC(=O)NNC(=O)c2ccc(Cl)cc2)cc(OC)c1OC	4.7	-6.9	nt	4.3	-2.2	18.0
COCCn1c(SCc2ccccc2)nc2c1c(=O)[nH]c(=O)n2C	-7.5	7.1	-1.7	4.2	5.3	0.9
